Mdm2-MdmX inh: inhibitors of human Mdm2/MdmX interaction; SaOS-2 split-luciferase Mdm2/MdmX complementation, luminescence; inhibition, % at 8 µM; 330,000 compounds, 3% hits;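 active means inhibition of at least 50% at 8 µM in the primary screen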
Target sequence (O15151 whole entry, looked up): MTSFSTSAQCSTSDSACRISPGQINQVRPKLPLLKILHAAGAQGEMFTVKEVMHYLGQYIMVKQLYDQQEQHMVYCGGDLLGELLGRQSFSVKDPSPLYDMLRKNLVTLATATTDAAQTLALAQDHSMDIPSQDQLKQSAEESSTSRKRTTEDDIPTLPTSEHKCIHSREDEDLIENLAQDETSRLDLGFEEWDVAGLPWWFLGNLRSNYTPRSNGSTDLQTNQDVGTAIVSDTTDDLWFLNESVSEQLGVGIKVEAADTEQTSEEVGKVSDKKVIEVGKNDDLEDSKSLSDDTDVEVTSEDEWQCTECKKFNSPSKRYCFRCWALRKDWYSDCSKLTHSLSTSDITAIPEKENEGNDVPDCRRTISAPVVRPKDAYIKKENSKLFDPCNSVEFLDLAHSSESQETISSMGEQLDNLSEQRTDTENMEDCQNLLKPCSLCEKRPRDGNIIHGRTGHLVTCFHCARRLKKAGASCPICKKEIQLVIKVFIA
Target sequence (Q00987 whole entry, looked up): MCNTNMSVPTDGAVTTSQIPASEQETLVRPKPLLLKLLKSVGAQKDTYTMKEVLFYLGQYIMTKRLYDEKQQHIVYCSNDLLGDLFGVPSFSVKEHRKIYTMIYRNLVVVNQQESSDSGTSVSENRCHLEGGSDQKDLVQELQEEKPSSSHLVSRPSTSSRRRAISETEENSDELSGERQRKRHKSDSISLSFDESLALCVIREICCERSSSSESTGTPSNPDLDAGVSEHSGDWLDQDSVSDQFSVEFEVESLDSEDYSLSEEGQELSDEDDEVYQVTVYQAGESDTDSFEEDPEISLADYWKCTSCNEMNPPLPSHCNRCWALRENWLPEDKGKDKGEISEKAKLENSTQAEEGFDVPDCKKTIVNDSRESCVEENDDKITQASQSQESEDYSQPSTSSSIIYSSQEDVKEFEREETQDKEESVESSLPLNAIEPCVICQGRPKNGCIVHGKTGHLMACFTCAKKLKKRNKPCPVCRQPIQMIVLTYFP
T cruzi repl: T. cruzi replication inhibition; T. cruzi beta-gal in NIH3T3, luminescence, 90 h; inhibition, % (test concentration not listed); 300,000 compounds, 1.4% hits; AID 1885;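 active means mean inhibition across valid replicates above about 55%, limit read from the data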;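 further: signal also drops with host cell toxicity which is not excluded here; higher percent means less beta-gal luminescence so fewer parasites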
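Material: NIH/3T3 host cells with β-galactosidase reporter T. cruzi; Input: 5,000 host fibroblasts per well; Medium: DMEM, 2% fetal bovine serum; Compound: 50 nL DMSO compound solution per well; Schedule: 3 h host attachment, then at least 90 h co-culture; Detection: luminescent β-galactosidase signal after 60 min lysis.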
Beta cell apopt: beta cell apoptosis inhibition. INS-1E cytokine-induced death, ATP luminescence, 48 h; percent of positive-control rescue, neutral wells zero. protection from apoptosis, % (test concentration not listed). 300,000 compounds, 0.8% hits. AID 435005;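 active means Every replicate reaches about 75%, or at least half do and their mean reaches it too, limit read from the data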;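 further: higher means more ATP so stronger rescue from cytokine killing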
L major viab: Leishmania major promastigote growth inhibition | inhibition, % at 10 µM | Leishmania major promastigotes, resazurin fluorescence viability | AID 1063 | 200,000 compounds, 9% hits; in the data active means inhibition above about 50%;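 further: promastigotes grown with compound for 44 hours at 28 °C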
CSC inhib: blocks cancer stem cells. cancer stem cell-like cells viability, luminescence. inhibition, % at 7.5 µM. 300,000 compounds, 1.1% hits; in the data active means inhibition above about 75%; tested in HMLE shEcad cells
SKKanGAS inh: SKKanGAS growth inhibition. 300,000 compounds, 1.3% hits. inhibition, % at 7.5 µM. AID 1662. S. pyogenes SKKanGAS, kanamycin growth, BacTiter-Glo, 6 h;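 active means mean replicate score, as percent of positive control median, at least 50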;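 further: strain carries kanamycin resistance gene driven by streptokinase promoter and grows in 40 µg/ml kanamycin; loss of luminescence reflects streptokinase promoter inhibition or plain growth inhibition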
Numbers stand for hits. In the library only some 9.4% were active in any assay of this set; here they are far more common.

`Cc1cc(C)n2nc(C(=O)Nc3ccc4c(c3)OCO4)nc2n1` gave Mdm2-MdmX inh inactive, T cruzi repl inactive, Beta cell apopt inactive, L major viab 67.3, CSC inhib inactive and SKKanGAS inh inactive.
Screening COc1ccc(NC(=O)CSc2nnc(C3CCCCC3)n2-c2ccccc2)cc1 returned Mdm2-MdmX inh inactive, T cruzi repl inactive, Beta cell apopt inactive, L major viab 69.7, CSC inhib inactive and SKKanGAS inh inactive.
Screening COc1ccc(/C=N/NC(=O)C(Cc2c[nH]c3ccccc23)NC(=O)OCC(C)C)cc1[N+](=O)[O-] (stereo not given) returned Mdm2-MdmX inh inactive, T cruzi repl inactive, Beta cell apopt inactive, L major viab 99, CSC inhib inactive and SKKanGAS inh inactive.
For CN(C(=O)COC(=O)c1ccc(Cl)nc1)C1CCS(=O)(=O)C1 (stereo not given) the results were Mdm2-MdmX inh inactive, T cruzi repl inactive, Beta cell apopt inactive, L major viab inactive, CSC inhib inactive and SKKanGAS inh inactive.
O=C(Nc1ccccc1Oc1cccnc1)C1CCCN(C/C=C/c2ccccc2)C1 (stereo not given) was read as Mdm2-MdmX inh inactive, T cruzi repl inactive, Beta cell apopt inactive, CSC inhib inactive and SKKanGAS inh inactive.
`O=[N+]([O-])c1cc(Br)c2nsnc2c1N1CCOCC1` gave Mdm2-MdmX inh inactive, T cruzi repl inactive and SKKanGAS inh inactive.
Screening Cc1cc(C)cc(NS(=O)(=O)c2ccc3[nH]c(=O)ccc3c2)c1 returned Mdm2-MdmX inh inactive, T cruzi repl inactive, Beta cell apopt inactive, CSC inhib inactive and SKKanGAS inh inactive.
CC(C)CN(C(=O)COC(=O)c1ccc(Br)o1)c1c(N)n(Cc2ccccc2)c(=O)[nH]c1=O was read as Mdm2-MdmX inh inactive, T cruzi repl inactive, Beta cell apopt inactive, CSC inhib inactive and SKKanGAS inh inactive.
For Cc1ccc(S(=O)(=O)N2CCC(C(=O)NCCN3CCCCCC3)CC2)cc1 the results were Mdm2-MdmX inh inactive, T cruzi repl inactive, L major viab 100, CSC inhib inactive and SKKanGAS inh inactive.
Screening COc1ccc(C(=O)NC(=S)NNC(=O)c2c(-c3ccccc3)noc2C)cc1OC returned Mdm2-MdmX inh inactive, T cruzi repl inactive, Beta cell apopt inactive, CSC inhib inactive and SKKanGAS inh 91.
Screening Cc1cccc(C(=O)N[C@H](C(=O)Nc2nc(C)cs2)C(C)C)c1 returned Mdm2-MdmX inh inactive, T cruzi repl inactive, Beta cell apopt inactive, L major viab 64.3, CSC inhib inactive and SKKanGAS inh inactive.
For O=C(Cc1ccc([N+](=O)[O-])cc1)N/N=C/c1cccs1 the results were Mdm2-MdmX inh inactive, T cruzi repl inactive, Beta cell apopt inactive, CSC inhib inactive and SKKanGAS inh inactive.
For CC(C)CCn1nc(C(=O)Nc2nc3c(s2)CCCC3)c2ccccc2c1=O the results were Mdm2-MdmX inh inactive, T cruzi repl inactive, Beta cell apopt inactive, L major viab 65, CSC inhib inactive and SKKanGAS inh inactive.
`O=C(N/N=C/c1cn(-c2ccccc2)nc1-c1ccc2c(c1)OCCO2)c1ccncc1` gave Mdm2-MdmX inh inactive, T cruzi repl inactive, Beta cell apopt inactive, L major viab inactive and SKKanGAS inh inactive.
For COc1cc(NC(=O)C2=C(N3CCOCC3)/C(=C\c3ccc(Br)cc3)CC2)cc(OC)c1OC the results were Mdm2-MdmX inh inactive, T cruzi repl inactive, Beta cell apopt inactive, L major viab inactive, CSC inhib inactive and SKKanGAS inh inactive.
COc1ccc(Oc2c(C)oc3c(CN4CCOCC4)c(O)ccc3c2=O)cc1 was read as Mdm2-MdmX inh inactive, T cruzi repl inactive, Beta cell apopt inactive, L major viab inactive, CSC inhib inactive and SKKanGAS inh inactive.
CSc1ccc(CCNC(=O)c2cc(C)nn2-c2ccccc2)cc1 was read as Mdm2-MdmX inh inactive, T cruzi repl inactive, Beta cell apopt inactive, CSC inhib inactive and SKKanGAS inh inactive.
C/C(=N\NC(=O)NC1CCCCC1)C1CCCCC1 was read as Mdm2-MdmX inh inactive, T cruzi repl inactive, Beta cell apopt inactive, L major viab 95.3, CSC inhib inactive and SKKanGAS inh inactive.
Screening O=C(NCc1cn(-c2ccccc2)nc1-c1ccccc1)c1cc([N+](=O)[O-])cc([N+](=O)[O-])c1 returned Mdm2-MdmX inh inactive, T cruzi repl 61.5, Beta cell apopt inactive, L major viab 100.1, CSC inhib inactive and SKKanGAS inh inactive.
`CCOC(=O)C1(CC2CC2)CCN(Cc2ccc3cccc(F)c3n2)CC1` gave Mdm2-MdmX inh inactive, T cruzi repl inactive, Beta cell apopt inactive, L major viab inactive, CSC inhib inactive and SKKanGAS inh inactive.
Screening COc1ccc(N2CCN(C(=O)COC(=O)c3ccc(OC(F)F)cc3)CC2)cc1 returned Mdm2-MdmX inh inactive, Beta cell apopt inactive and CSC inhib inactive.
NC(=O)Cn1nnc(-c2ccc(CN3CCCCC3)cc2)n1 was read as Mdm2-MdmX inh inactive, T cruzi repl inactive, Beta cell apopt inactive, L major viab inactive, CSC inhib inactive and SKKanGAS inh inactive.
Screening O=C(CNC(=O)c1ccccc1)N/N=C/c1ccc([N+](=O)[O-])s1 returned Mdm2-MdmX inh inactive, T cruzi repl 76.0, Beta cell apopt inactive, L major viab 100.5, CSC inhib inactive and SKKanGAS inh inactive.
Cc1ccc(CC(=O)NC2CCCc3ccccc32)cc1C (stereo not given) was read as Mdm2-MdmX inh inactive, T cruzi repl inactive, Beta cell apopt inactive, CSC inhib inactive and SKKanGAS inh inactive.
Screening COC(=O)c1ccc(NC(=O)[C@H](C)NC(N)=O)cc1 returned Mdm2-MdmX inh inactive, T cruzi repl inactive, Beta cell apopt inactive, CSC inhib inactive and SKKanGAS inh inactive.
COCCCN=C1NN=C(c2cc(C)n(Cc3ccco3)c2C)CS1 was read as Mdm2-MdmX inh inactive, T cruzi repl inactive, Beta cell apopt inactive, L major viab 95, CSC inhib inactive and SKKanGAS inh inactive.
Screening CCOC(=O)C1(Cc2ccccc2C(F)(F)F)CCN(C2CCN(C(C)=O)CC2)CC1 returned Mdm2-MdmX inh inactive, T cruzi repl inactive, Beta cell apopt inactive, L major viab 77, CSC inhib inactive and SKKanGAS inh inactive.
Screening O=C(Nc1cccc(S(=O)(=O)N2CCOCC2)c1)c1ccco1 returned Mdm2-MdmX inh inactive, T cruzi repl inactive, Beta cell apopt inactive, L major viab 93, CSC inhib inactive and SKKanGAS inh inactive.
For CC/C(=N\NC(=S)Nc1cc(C)ccc1C)c1ccc(OC(F)F)cc1 the results were Mdm2-MdmX inh inactive, T cruzi repl inactive, Beta cell apopt inactive, L major viab 73.8, CSC inhib inactive and SKKanGAS inh 69.0.
`C/C(=C/CCC(C)[C@H]1CC[C@@]2(C)C3=C(CC[C@]12C)[C@@]1(C)CCC(=O)C(C)(C)[C@@H]1CC3)C(=O)O` (stereo not given in full) gave T cruzi repl inactive, Beta cell apopt inactive, L major viab inactive, CSC inhib inactive and SKKanGAS inh 104.6.
CCOC(=O)C1=C(C)NC(=S)NC1c1ccc(-c2ccc(Cl)cc2)o1 (stereo not given) was read as Mdm2-MdmX inh inactive, T cruzi repl inactive, Beta cell apopt inactive, L major viab 63, CSC inhib inactive and SKKanGAS inh inactive.
`C=CCn1c(=O)c2ccc(C(=O)NCc3ccccc3)cc2n(Cc2ccc(Cl)cc2)c1=O` gave Mdm2-MdmX inh inactive, T cruzi repl inactive, Beta cell apopt inactive, L major viab inactive, CSC inhib inactive and SKKanGAS inh inactive.
Screening COCCNC(=O)c1cc(-c2cccnc2)nc2ccc(Br)cc12 returned Mdm2-MdmX inh inactive, T cruzi repl inactive, Beta cell apopt inactive, L major viab inactive, CSC inhib inactive and SKKanGAS inh inactive.
